One data set deals with HCT-116. Briefly: Growth inhibition of human HCT-116 cells harboring mutated p110alpha measured after 72 hrs by Cell titre Glo-luminiscence cell viability assay. It counts as functional. The procedure, abridged:
(§1)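 Cells harvested just before confluency and seeded at 4,000 cells/well, then left 24 h before dosing. Serial dilutions from 10 mM DMSO stocks, final DMSO ≤0.5%, each concentration in duplicate.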

Data set [1] in a line: Volume of distribution in BALB/c mouse at 5 mg/kg, iv measured for 8 hrs. It counts as ADME, organism-based. The following applies: in vivo. The procedure, abridged:
(§2)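 Dosing in BALB-C mice intravenously or orally, with plasma sampled over 8 h. Parameters (AUC, T1/2, Cl, Vd, Cmax, Tmax) come from a noncompartmental model. Units: AUC h.ng/ml, Vd L/Kg, Cmax ng/ml, Tmax h.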

The target in data set [2] is Voltage-gated inwardly rectifying potassium channel KCNH2 (Homo sapiens, UniProt Q12809). Briefly: Inhibition of human ERG by fluorescence polarization assay. In short, it runs like this: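 Predictor h-ERG membrane preparations (sonicated) incubated with test compound dilutions and fluorescent tracer (working 4X tracer at 4 nM) at room temperature for ≥1 h. Read-out by fluorescence polarization, ex 530/25, em 590/35.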
Background: Fluorescence polarisation rises when a labelled molecule tumbles more slowly, as on binding a larger partner.

The species entered for data set [3] is Homo sapiens. Briefly: Selectivity ratio of Ki for human p110gamma to Ki for human p110alpha/p85alpha using PIP2 as substrate in presence of ATP. In short, it runs like this:
(§3)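 Ki from a PI3-kinase HTRF assay run per manufacturer. Enzyme levels: p110α/p85α and p110δ/p85α 100 pM, p110β/p85α 500 pM, p110γ 4 nM. ATP at 50× KM: 200 μM (α, δ), 250 μM (β), 100 μM (γ). PIP2 10 μM. Activity normalized to no-compound control. Ratio is the isoform Ki over the α Ki.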

Data set [4] concerns the target PI3-kinase p110-delta/p85-alpha (Homo sapiens, UniProt O00329). Briefly: Inhibition of human p110delta/p85alpha using PIP2 as substrate in presence of ATP measured by HTRF assay. It counts as protein-complex assay. (In general: Time-resolved FRET reads energy transfer from a long-lived donor to a nearby acceptor.)
Data set [5] in a line: Plasma concentration in BALB/c mouse at 10 mg/kg, po measured for 8 hrs. It counts as ADME, organism-based. The procedure, abridged:
as §2

In another data set the target is PI3K p110 beta/p85 alpha (Homo sapiens, UniProt P42338). Briefly: Inhibition of human p110beta/p85alpha using PIP2 as substrate in presence of ATP measured by HTRF assay. It is filed as protein-complex assay.
Sequence of PI3K p110 beta/p85 alpha (P27986 whole entry, the tested form may be a part, canonical isoform): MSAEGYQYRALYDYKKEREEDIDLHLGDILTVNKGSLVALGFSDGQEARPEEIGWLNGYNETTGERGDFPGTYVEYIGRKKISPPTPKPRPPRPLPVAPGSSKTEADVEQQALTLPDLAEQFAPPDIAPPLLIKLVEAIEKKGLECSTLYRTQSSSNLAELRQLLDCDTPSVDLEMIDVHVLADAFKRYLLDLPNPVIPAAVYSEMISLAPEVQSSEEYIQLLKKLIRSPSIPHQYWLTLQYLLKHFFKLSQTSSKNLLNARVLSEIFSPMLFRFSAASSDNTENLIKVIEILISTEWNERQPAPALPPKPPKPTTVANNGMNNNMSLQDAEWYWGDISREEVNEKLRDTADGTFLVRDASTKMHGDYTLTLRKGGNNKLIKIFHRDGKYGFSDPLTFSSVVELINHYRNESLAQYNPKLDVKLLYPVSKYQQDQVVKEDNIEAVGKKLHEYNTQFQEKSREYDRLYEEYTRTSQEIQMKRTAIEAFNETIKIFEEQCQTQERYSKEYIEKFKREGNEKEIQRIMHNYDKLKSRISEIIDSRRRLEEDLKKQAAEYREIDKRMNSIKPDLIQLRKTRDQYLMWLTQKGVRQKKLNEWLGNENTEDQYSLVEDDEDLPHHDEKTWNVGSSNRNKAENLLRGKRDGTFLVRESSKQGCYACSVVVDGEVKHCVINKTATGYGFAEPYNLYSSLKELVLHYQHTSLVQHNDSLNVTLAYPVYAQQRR
Sequence of PI3K p110 beta/p85 alpha (P42338 whole entry, the tested form may be a part, canonical isoform): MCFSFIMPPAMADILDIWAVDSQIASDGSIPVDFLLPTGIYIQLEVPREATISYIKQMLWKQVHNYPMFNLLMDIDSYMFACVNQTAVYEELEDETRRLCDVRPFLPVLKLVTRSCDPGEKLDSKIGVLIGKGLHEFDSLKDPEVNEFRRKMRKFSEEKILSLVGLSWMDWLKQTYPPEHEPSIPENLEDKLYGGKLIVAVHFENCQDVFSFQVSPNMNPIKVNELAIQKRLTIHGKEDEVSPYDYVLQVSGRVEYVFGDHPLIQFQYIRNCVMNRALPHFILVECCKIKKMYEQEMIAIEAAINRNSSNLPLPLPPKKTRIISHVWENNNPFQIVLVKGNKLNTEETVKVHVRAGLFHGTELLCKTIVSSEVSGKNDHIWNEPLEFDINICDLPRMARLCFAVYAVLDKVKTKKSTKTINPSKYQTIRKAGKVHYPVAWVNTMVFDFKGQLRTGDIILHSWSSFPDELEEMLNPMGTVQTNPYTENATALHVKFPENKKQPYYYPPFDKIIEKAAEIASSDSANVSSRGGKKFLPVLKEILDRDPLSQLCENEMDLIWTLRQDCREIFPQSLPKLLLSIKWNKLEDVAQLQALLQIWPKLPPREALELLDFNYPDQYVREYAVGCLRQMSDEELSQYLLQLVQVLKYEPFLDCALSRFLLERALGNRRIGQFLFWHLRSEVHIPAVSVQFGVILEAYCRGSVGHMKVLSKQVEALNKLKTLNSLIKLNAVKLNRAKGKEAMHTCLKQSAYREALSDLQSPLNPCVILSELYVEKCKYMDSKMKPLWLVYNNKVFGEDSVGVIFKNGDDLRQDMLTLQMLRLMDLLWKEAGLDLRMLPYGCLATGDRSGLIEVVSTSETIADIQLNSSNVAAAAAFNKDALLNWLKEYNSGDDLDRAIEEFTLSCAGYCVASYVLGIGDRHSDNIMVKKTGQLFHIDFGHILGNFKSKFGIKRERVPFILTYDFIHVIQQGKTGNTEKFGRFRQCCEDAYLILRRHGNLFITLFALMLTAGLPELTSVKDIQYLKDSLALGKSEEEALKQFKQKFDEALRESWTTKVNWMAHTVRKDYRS
Data set [6] has as its target Phosphatidylinositol 4,5-bisphosphate 3-kinase catalytic subunit alpha isoform (Homo sapiens, UniProt P42336). Kind of data set: Inhibition of human full length p110alpha (1 to 1068 residues) expressed in baculovirus-infected Sf21 cells by ADP-Hunter Plus assay.
Data set [7] is described as follows: Inhibition of PI3K/mTOR in human MCF7 cells assessed as reduction of P70S6K phosphorylation at Thr389 residue measured after 3 hrs by western blot assay. The following applies: MCF7, 3 h. It is filed as cell-based. The procedure, abridged:
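MCF7 cells treated for 3 h across a dose range, washed and lysed with phosphatase and protease inhibitors. Lysates run on 10% SDS-PAGE and blotted, antibodies incubated overnight at 4 °C.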
(In western blotting, separated proteins are transferred to a membrane and probed.)

In the next data set the target is T1, Cytochrome P450 1A2 (Homo sapiens, UniProt P05177).
T1 sequence (P05177 whole entry): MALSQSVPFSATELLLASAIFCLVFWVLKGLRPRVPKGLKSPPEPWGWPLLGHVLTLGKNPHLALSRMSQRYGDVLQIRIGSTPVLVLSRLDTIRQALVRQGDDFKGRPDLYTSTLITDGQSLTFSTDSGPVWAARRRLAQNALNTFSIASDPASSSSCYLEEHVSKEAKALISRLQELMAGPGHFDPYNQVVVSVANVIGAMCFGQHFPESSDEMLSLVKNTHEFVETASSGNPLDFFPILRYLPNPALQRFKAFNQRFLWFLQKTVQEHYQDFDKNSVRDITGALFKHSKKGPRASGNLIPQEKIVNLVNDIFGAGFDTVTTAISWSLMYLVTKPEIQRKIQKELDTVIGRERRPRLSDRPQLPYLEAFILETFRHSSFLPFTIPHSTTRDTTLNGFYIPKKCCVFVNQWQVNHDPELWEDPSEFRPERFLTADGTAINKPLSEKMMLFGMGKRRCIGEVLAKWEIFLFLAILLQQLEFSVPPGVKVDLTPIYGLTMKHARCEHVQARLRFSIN
Briefly: Inhibition of CYP1A2 (unknown origin) using Luciferin-ME as substrate at 10 uM preincubated with enzyme and substrate for 5 mins followed by addition of NADPH regeneration system and measured after 60 mins by luminescence method. It counts as ADME. The procedure, abridged: (§4)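 P450-Glo luminescence assays with these substrates: Luciferin-ME (CYP1A2), Luciferin-PPXE (CYP3A4), Luciferin-H (CYP2C9), LuciferinH-EG (CYP2C19), Luciferin-ME-EG (CYP2D6). Compounds run in 1/3 serial dilutions from 10 µM in 0.5% DMSO with enzyme and substrate. After 5 min preincubation, NADPH regeneration reagent added; 60 min at 37 °C, then detection reagent for 30 min. Background subtracted.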

A short description of data set [8]: AUC (infinity) in BALB/c mouse at 5 mg/kg, iv measured for 8 hrs. Also on record: route intravenous, dose 5 mg/kg, time 8 hrs. As to conditions: in vivo. It counts as ADME, organism-based. The procedure, abridged:
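BALB/c mice dosed I.V. or P.O. at the stated dose; plasma levels followed for 8 h. Parameters from noncompartmental analysis: AUC (h.ng/ml), T1/2 (h), Cl (L/h/Kg), Vd (L/Kg), Cmax (ng/ml), Tmax (h).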

The nature of data set [9]: Metabolic stability in rat liver microsomes assessed as parent compound remaining in presence of NADPH regenerating system at 0.5 uM measured after 15 mins by LC-MS/MS analysis. It counts as ADME, Microsome. As to conditions: read-out: Stabilty. In short, it runs like this:
(§5)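 Human, mouse or rat liver microsomes at 0.5 mg/ml protein with compound at 0.5 µM and NADPH-regenerating system, 37 °C with shaking. Control wells contain 0.1 M potassium phosphate instead of the regenerating system. Reaction stopped with acetonitrile/0.1% formic acid, centrifuged, supernatant analyzed by LC-MS/MS. Result is percent parent compound remaining.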

The subject of another data set is HT-29. Kind of data set: Growth inhibition of human HT-29 cells harboring mutated p110alpha measured after 72 hrs by Cell titre Glo-luminiscence cell viability assay. It counts as functional. The procedure, abridged:
as §1

A short description of data set [10]: Metabolic stability in mouse liver microsomes assessed as parent compound remaining in presence of NADPH regenerating system at 0.5 uM measured after 15 mins by LC-MS/MS analysis. It counts as ADME, Microsome. The following applies: read-out: Stabilty. In short, it runs like this:
as §5

Another data set deals with Cytochrome P450 2C9 (Homo sapiens, UniProt P11712). Kind of data set: Inhibition of CYP2C9 (unknown origin) using Luciferin-H as substrate at 10 uM preincubated with enzyme and substrate for 5 mins followed by addition of NADPH regeneration system and measured after 60 mins by luminescence method. It counts as ADME. In short, it runs like this:
as §4

For data set [11], the species on record is Homo sapiens. Briefly: Selectivity ratio of Ki for human p110beta/p85alpha to Ki for human p110alpha/p85alpha using PIP2 as substrate in presence of ATP. In short, it runs like this:
as §3

Data set [12] has as its target Phosphatidylinositol 4,5-bisphosphate 3-kinase catalytic subunit gamma isoform (Homo sapiens, UniProt P48736). Kind of data set: Inhibition of human p110gamma using PIP2 as substrate in presence of ATP measured by HTRF assay. The procedure, abridged:
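HTRF PI3-kinase assay with PIP2 at 10 µM. Enzyme and ATP levels (ATP at 50× KM): p110α/p85α 100 pM with 200 µM ATP; p110δ/p85α 100 pM with 200 µM ATP; p110β/p85α 500 pM with 250 µM ATP; p110γ 4 nM with 100 µM ATP. Activity normalized to no-compound control, variable-slope sigmoidal fit. Two independent experiments in duplicate.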

A value given as a limit tells only on which side of the number the result lay.

Sequence of Phosphatidylinositol 4,5-bisphosphate 3-kinase catalytic subunit alpha isoform (P42336 whole entry, the tested form may be a part, canonical isoform): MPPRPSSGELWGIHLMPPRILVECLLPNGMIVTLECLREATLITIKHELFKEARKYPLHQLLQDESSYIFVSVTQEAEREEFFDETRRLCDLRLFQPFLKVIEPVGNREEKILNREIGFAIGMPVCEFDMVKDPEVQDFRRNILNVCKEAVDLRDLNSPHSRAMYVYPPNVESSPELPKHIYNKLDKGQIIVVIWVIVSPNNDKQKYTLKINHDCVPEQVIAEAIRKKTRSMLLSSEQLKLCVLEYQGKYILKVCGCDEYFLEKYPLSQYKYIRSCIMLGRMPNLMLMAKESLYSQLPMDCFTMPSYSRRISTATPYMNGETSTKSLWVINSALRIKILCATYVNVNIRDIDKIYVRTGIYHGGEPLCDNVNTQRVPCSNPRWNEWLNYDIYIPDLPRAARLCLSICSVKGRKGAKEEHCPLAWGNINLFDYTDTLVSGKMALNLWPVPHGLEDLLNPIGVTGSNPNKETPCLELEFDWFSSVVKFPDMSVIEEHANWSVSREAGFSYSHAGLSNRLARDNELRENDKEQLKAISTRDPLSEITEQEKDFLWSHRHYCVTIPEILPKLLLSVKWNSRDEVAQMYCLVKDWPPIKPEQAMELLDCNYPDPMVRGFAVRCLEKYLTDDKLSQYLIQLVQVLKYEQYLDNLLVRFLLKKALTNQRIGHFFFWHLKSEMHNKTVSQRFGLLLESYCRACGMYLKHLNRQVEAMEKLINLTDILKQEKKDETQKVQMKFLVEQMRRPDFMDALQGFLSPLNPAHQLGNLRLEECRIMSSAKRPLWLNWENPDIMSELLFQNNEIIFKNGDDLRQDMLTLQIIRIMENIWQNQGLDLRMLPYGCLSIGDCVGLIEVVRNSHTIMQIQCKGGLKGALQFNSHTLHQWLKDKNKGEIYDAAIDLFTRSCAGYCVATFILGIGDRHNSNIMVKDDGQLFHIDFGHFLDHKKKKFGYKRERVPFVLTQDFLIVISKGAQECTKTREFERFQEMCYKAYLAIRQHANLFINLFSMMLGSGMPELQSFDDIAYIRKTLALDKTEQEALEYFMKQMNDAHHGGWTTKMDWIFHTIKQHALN
Sequence of PI3-kinase p110-delta/p85-alpha (P27986 whole entry): as the sequence (P27986 whole entry, the tested form may be a part, canonical isoform) above
Sequence of PI3-kinase p110-delta/p85-alpha (O00329 whole entry): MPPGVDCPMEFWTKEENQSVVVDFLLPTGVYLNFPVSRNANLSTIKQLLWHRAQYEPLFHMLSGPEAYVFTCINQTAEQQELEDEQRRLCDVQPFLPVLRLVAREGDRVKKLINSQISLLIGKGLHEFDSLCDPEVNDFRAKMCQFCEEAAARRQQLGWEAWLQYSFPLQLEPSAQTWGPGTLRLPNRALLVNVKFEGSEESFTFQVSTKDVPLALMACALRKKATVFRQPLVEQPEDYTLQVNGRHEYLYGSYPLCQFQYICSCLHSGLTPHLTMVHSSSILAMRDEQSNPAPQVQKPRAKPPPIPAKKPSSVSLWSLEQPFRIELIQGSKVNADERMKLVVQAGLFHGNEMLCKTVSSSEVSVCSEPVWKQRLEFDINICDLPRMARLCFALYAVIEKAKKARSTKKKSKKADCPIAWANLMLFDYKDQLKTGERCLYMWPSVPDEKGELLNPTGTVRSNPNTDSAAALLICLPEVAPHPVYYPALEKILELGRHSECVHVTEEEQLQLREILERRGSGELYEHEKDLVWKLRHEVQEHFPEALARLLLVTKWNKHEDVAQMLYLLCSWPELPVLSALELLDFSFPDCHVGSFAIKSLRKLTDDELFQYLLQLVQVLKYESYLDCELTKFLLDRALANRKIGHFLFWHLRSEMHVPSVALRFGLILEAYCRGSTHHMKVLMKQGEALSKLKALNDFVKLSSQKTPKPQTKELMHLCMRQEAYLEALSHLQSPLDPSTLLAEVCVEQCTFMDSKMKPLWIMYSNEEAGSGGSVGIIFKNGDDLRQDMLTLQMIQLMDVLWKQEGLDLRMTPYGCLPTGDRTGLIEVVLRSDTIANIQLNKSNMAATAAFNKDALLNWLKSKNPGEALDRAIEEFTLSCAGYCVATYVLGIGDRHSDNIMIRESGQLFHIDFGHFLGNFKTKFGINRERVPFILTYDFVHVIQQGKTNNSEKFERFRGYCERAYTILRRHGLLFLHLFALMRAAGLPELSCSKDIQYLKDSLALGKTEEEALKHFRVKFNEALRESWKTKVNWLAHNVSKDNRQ
Sequence of Cytochrome P450 2C9 (P11712 whole entry): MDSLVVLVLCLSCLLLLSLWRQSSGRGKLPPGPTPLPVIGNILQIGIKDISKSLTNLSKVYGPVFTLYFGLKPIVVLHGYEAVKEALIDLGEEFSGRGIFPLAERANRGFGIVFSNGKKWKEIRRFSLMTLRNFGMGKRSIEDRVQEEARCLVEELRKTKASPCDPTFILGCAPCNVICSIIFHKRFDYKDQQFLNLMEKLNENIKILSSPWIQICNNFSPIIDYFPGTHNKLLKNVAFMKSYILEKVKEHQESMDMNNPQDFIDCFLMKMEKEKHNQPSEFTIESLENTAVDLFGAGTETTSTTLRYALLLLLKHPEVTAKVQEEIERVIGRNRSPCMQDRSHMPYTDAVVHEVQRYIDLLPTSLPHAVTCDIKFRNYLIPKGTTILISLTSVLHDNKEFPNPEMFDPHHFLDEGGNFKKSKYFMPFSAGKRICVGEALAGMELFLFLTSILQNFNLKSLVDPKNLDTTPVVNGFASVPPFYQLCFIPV

Usually GI50 stands for the concentration that inhibits growth by half. Read a high GI50 as lower sensitivity of the cells. As a reminder, the Vd is the apparent volume that relates the amount in the body to the concentration in plasma or blood. A lower Vd goes with little distribution into tissue. By IC50 is commonly meant the concentration that inhibits the measured activity by half. What is called Ki is a dissociation constant, usually derived from enzyme kinetics or from competition with a known ligand. For orientation: EC50 means the midpoint of the concentration-response curve. By AUC(0-inf) is commonly meant the area under the concentration-time curve extrapolated to infinity. With `COc1ncc2cc1NS(=O)(=O)c1cccc(c1)C(=O)NCc1cncc(c1)-c1cnc3ccc-2cn13`, the GI50 was found to be 22.8 nM in the data set with HCT-116 and 8.2 nM in the data set with HT-29. This compound also registered a Vd in [1] of 5.98 L/kg. Also, the IC50 in data set [2] is over 30000 nM; in [6] it was 0.8 nM; on Cytochrome P450 1A2, over 30000 nM; on Cytochrome P450 2C9, over 30000 nM. In addition, the Selectivity ratio came to 6.3 in the data set listed under Homo sapiens [3] and 6 in the data set filed under Homo sapiens [11]. Further, the Ki is 0.06 nM in data set [4], 0.94 nM on PI3K p110 beta/p85 alpha and 0.98 nM in [12]. This compound also yielded a concentration at 8 h in [5] of 202 ng/mL. For the same compound, the EC50 in data set [7] was determined as 0.92 nM. The compound further came in with an AUC(0-inf) in [8] of 2640 ng·h/mL. Moreover, the remaining at 0.25 h, 0.5 µM in data set [9] turned out to be 100%; in [10] it was 97%.

These data come from ChEMBL document CHEMBL4819017 (Eur J Med Chem, 2021).
